Bioassay records as filed in PubChem.
Rows were chosen to be rich in hits. Some 2.6% of all compounds tested hit in one or more screens of this group.
SR-BI HDL uptake: inhibitors of mouse SR-BI mediated HDL lipid uptake; Q61009; ldlA[mSR-BI] CHO cells, DiI-HDL uptake fluorescence, 3 h; inhibition, % at 12.5 µM; 320,000 compounds, 0.96% hits; AID 488896;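 active = mean replicate inhibition of at least 70% and a set share of replicates each scoring 70 or more; inconclusive = meets just one of the two criteria; inactive = fails both criteria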;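 also: 0% = median of neutral control wells and 100% = median of positive control wells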
PvdQ inh: blocks Pseudomonas aeruginosa PvdQ acylase activity | 340,000 compounds, 0.063% hits | purified PvdQ acylase, fluorescence plate reader | AID 488965 | inhibition, % at 10 µM; in the data active = inhibition above about 30%, passing the limit was not always enough; inconclusive = no clear call, values can overlap the other calls;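 also: 0% = vehicle neutral wells and 100% = reference inhibitor wells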
SR-BI DiI-HDL act: enhances SR-BI lipid uptake from DiI-HDL; CHO ldlA[mSR-BI] cells, DiI-HDL uptake fluorescence, 3 h; 100 = double the neutral-control signal; activation, % at 12.5 µM; 320,000 compounds, 0.096% hits;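 active = mean replicate activation of at least 60% and every replicate at or above 60%; inconclusive = mean or all-replicate condition met, but not both; inactive = mean below 60% and not all replicates reaching 60%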;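 also: 0% = median plate neutral-control signal and 100% = twice that signal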
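material = CHO ldlA[mSR-BI] cells | medium = Ham's F12 with 0.5% BSA, HEPES 25 mM, pH 7.4 | reagent = fluorescent DiI-HDL, 10 µg/mL final | compound dosing = single-point compound dose | incubation = 3 h, 37 °C | measured by = bottom-read fluorescence, 550/595 nm | measure = HDL uptake via cellular fluorescence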
dFosB activator: enhances mouse delta FosB homodimer DNA binding. purified delta FosB, TAMRA-CDK5 oligo fluorescence polarization; percent of positive-control signal above neutral wells. activation, % at 25 µM. 340,000 compounds, 0.99% hits. P13346;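 active = mean activation above about 17%, with every replicate also reaching it, limit read from the data, passing the limit was not always enough; inconclusive = only one of the two conditions met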
Target sequence (P13346 whole entry, looked up): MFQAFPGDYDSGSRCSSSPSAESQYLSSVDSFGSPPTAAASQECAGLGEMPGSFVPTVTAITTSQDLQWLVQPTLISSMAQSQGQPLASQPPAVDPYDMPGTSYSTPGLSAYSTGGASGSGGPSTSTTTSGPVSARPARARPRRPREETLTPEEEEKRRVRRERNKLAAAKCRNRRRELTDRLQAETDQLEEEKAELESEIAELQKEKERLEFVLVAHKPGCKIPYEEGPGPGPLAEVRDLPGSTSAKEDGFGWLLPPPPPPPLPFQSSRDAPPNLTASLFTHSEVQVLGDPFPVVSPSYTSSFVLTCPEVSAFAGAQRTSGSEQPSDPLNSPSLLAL
Xi reactivation: reactivates the inactive X chromosome in mouse fibroblasts; XiGFP mouse fibroblasts, % GFP-positive cells imaging, 3 d; cells co-treated with 5-aza-dC sensitizer; scaled so ellipticine positive control = 100%; activation, % at 7.58 µM; 360,000 compounds, 0.055% hits;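 active = mean normalized replicate activation at least 10% and every replicate at or above 10%; inconclusive = only one of the two criteria met; inactive = mean below 10% and not all replicates reach 10%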;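 also: 0% = median of on-plate neutral control wells and 100% = ellipticine 6 µM median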
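assay system = SV40-immortalized XiGFP fibroblast cells, line 68-5-11 | buffer or medium = DMEM plus 5-aza-dC sensitizer | doses = single-point pinned compound dosing | times = 3-day compound exposure, then 15 min fixation at room temperature | benchmarks = positive control ellipticine, 6 µM final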
rRNA inh HTS: inhibits bacterial ribosomal RNA function over humanized ribosomes; AID 720706; 350,000 compounds, 1.6% hits; E. coli WT GFP vs humanized-ribosome RFP mutants, fluorescence, 24 h; stronger effect = lower value; DMSO median 0, no signal -100; GFP signal change (wild-type ribosome), % (concentration not given with the values);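 active = significant combined selectivity score with lowered wild-type GFP, culture density cut under 30%, mutant RFP and density less affected; inactive = any of these conditions unmet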
* = called active by the depositor; ? = inconclusive; nt = no result shown.

SMILES	SR-BI HDL uptake	PvdQ inh	SR-BI DiI-HDL act	dFosB activator	Xi reactivation	rRNA inh HTS
COc1cccc(-c2cc(C(F)(F)F)n3nc(C(=O)Nc4c(C)n(C)n(-c5ccccc5)c4=O)cc3n2)c1	78*	1	-78	-3	0	-7
CCOC(=O)c1cnc(-n2nc(C)cc2C)nc1Nc1cccc(C(=O)O)c1	-23	-16	23	-11	nt	nt
Oc1ccc(Cl)cc1C=Nc1ccc2c3c(cccc13)CC2	-3	-16	3	1	30*	26
COc1ccc(OC)c(-c2csc(NC(=O)COC(=O)C3(C)CC3(Cl)Cl)n2)c1 (configuration not stated)	39	-5	-39	-3	0	-21*
CC1(/[N+]([O-])=C/c2ccc(Cl)cc2Cl)CCCCC1=O (configuration not stated)	-3	6	3	-6	0	12
COc1ccc(C(=O)NC(=S)NCc2ccccc2)cc1OC	4	-11	-4	-10	0	-9
Cc1nn(-c2ccccc2)c(N2CCCC2)c1/C=N/Nc1ccc(S(=O)(=O)Nc2ccccc2)cc1[N+](=O)[O-]	125*	-6	-125	-11	0	nt
Oc1ccccc1N=Nc1ccccc1O	87*	-5	-87	-6	1	-9
O=S(=O)(NCCc1ccccc1)c1cccc2cccnc12	-16	1	16	6	0	-25*
O=C(Nc1ccccc1)N1CCC(C(=O)N2CCN(c3ccccc3F)CC2)CC1	80*	-8	-80	-3	0	-3
Cn1c(SCC(=O)NC2CC2)nnc1-c1ccccc1Cl	-18	-3	18	10	0	1
COc1cc2cc(CN(Cc3ccc4c(c3)OCO4)C(=O)c3ccco3)c(=O)[nH]c2cc1OC	-3	1	3	-12	nt	nt
O=C(NC(=S)NNC(=O)c1ccccc1O)c1ccc([N+](=O)[O-])cc1	106*	2	-106	-11	0	4
COc1ccc(CNc2nc(SCC(=O)NCc3ccco3)nc3ccccc23)cc1	-9	-21	9	11	nt	-31*
CCOc1cc(/C=C/c2ccc3cccc([N+](=O)[O-])c3n2)ccc1OCC(=O)N(C)C	83*	-8	-83	-3	0	-4
CNC(=S)N(Cc1ccc(Cl)cc1)Cc1cccs1	-29	-12	29	-10	0	-43*
O=C(NNC(=S)NC(=O)c1ccccc1[N+](=O)[O-])c1ccccc1[N+](=O)[O-]	-20	-7	20	-6	nt	-26*
O=C(NNC(=O)c1ccccc1O)c1ccc(-c2ccc([N+](=O)[O-])cc2)o1	121*	-1	-121	2	0	-25*
O=C(N/N=C/c1ccccc1O)C(=O)N1CCCCCC1	-8	-11	8	-2	0	-25*
O=C(Nc1ccccc1Cl)C1CCCN(c2ncnc3c2nc2n3CCCCC2)C1 (configuration not stated)	-1	-17	1	-9	6	-30*
CSc1ccccc1NC(=O)COc1ccc(Cl)cc1	8	1	-8	-5	0	nt
Cc1cccc(C)c1NC(=O)NC1(C(=O)N2CCCCC2)CCCCC1	-12	-20	12	-5	0	2
S=c1[nH]nc(-c2ccncc2)n1/N=C/C=C/c1ccccc1	-22	-12	22	-7	0	-23*
Cc1ccc(C(=O)N/C(=C\c2cn(C)c3ccccc23)C(=O)N2CCOCC2)cc1	0	7	0	-6	0	-1
Cc1occc1-c1nnc(SCC(=O)Nc2nccs2)n1Cc1ccco1	1	-8	-1	-5	nt	nt
SMILES	SR-BI HDL uptake	PvdQ inh	SR-BI DiI-HDL act	dFosB activator	Xi reactivation	rRNA inh HTS
COC1=CC(=O)c2c(ccc3ncnc(N)c23)C1=O	-18	-17	18	-9	19*	nt
CCCCN(CC)CCNC(=O)c1cc2c(=O)[nH]c3ccccc3c2s1	88*	-15	-88	-16	0	4
O=C(NNc1ccccc1[N+](=O)[O-])Nc1ccccc1	-18	-13	18	3	nt	nt
CN(CCOc1ccccc1)C(=O)c1ccc(OC2CCN(C(=O)C3CC3)CC2)cc1	nt	-14	nt	-7	1	-19*
Cc1ccccc1NC(=O)c1ccccc1NC(=O)c1ccco1	29	16	-29	-13	nt	nt
CC(C)CCOc1ccc(/C=C2\CCn3c2nc2cc(C(=O)O)ccc2c3=O)cc1	15	-7	-15	-6	0	3
